Results: ChEMBL document CHEMBL3272019, “Synthesis and some properties and antitumor effects of the actinomycin lactam analog, (di(1-L-alpha, beta-diaminopropionic))actinomycin D1” (1976)
Converted amounts (≈) assume the structure as drawn. The source made the active and inactive calls. The rule behind the calls is not given here. Starred links: 1 amine or outer side, 2 acyl side, 3 side chain; linkers in the order of their positions; H or OH if unused. Positions of bridges follow the written chain, without caps; N, C: chain ends. Non-standard residues stand in square brackets, D forms with d. Residues, ends and D or L forms follow the SMILES beside them. Chains are numbered I, II in the order given. Actinocin(1to9) = Cc1c2oc3c(C)ccc(C(=O)[*:2])c3nc-2c(C(=O)[*:1])c(N)c1=O; NMeV = CN[C@H](C(=O)O)C(C)C; Sar = CNCC(=O)O

Experiments:
Homo sapiens [1] = species: Homo sapiens; assay: Binding affinity to poly[d(DAP-A-T)] (unknown origin) at 14.3 uM by visible and near-UV CD spectrophotometry
Summary of the method: (§1)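 Visible and near-UV CD spectra of actinomycin D recorded free and with polynucleotide, in 0.01 M sodium phosphate pH 7.0 at about 23°, in 1-cm tandem cylindrical quartz cells. DNA levels were given as nucleotide phosphorus: PM2 0.54 mM, calf thymus 0.50 mM, poly[d(DAP-A-T)] 0.12 mM and poly[d(DAP-T)] 0.27 mM. Drug concentration was set from the 440 nm extinction coefficient (24450 M⁻¹ cm⁻¹).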

Homo sapiens [2] = species: Homo sapiens; assay: Binding affinity to poly[d(DAP-T)] (unknown origin) at 14.3 uM by visible and near-UV CD spectrophotometry; summary of the method: as §1
Calf thymus DNA = assay: Binding affinity to calf thymus DNA at 34.5 uM by visible and near-UV CD spectrophotometry; type: nucleic-acid assay; settings: Bos taurus; summary of the method: as §1
[3] = system: Pseudoalteromonas phage PM2; assay: Binding affinity to bacteriophage PM2 DNA at 31 uM by visible and near-UV CD spectrophotometry; summary of the method: as §1
Bacillus subtilis = assay: Antibacterial activity against Bacillus subtilis Marburg assessed as growth inhibition; type: functional
Staphylococcus aureus = assay: Antibacterial activity against Penicillin-resistant Staphylococcus aureus assessed as growth inhibition; type: functional
Sarcina = assay: Antibacterial activity against Sarcina subflava assessed as growth inhibition; type: functional
L1210 [4] = assay: Antitumor activity against mouse L1210 cells allografted in BDF1 mouse assessed as mean survival time at 0.05 mg/kg/injection, ip administered daily for 9 days (reference value: 9.6 days); type: functional; settings: route intraperitoneal
L1210 [5] = assay: Antitumor activity against mouse L1210 cells allografted in BDF1 mouse assessed as mean survival time at 0.3 mg/kg/injection, ip administered intermittently on days 1, 5 and 9 (reference value: 9.6 days); type: functional; settings: route intraperitoneal
L1210 [6] = assay: Antitumor activity against mouse L1210 cells allografted in BDF1 mouse assessed as mean survival time at 0.4 mg/kg/injection, ip administered as single dose (reference value: 9.6 days); type: functional; settings: route intraperitoneal
L1210 [7] = assay: Antitumor activity against mouse L1210 cells allografted in BDF1 mouse assessed as increase in life span at 0.05 mg/kg/injection, ip administered daily for 9 days; type: functional; settings: 216 h, route intraperitoneal
L1210 [8] = assay: Antitumor activity against mouse L1210 cells allografted in BDF1 mouse assessed as increase in lifespan at 0.3 mg/kg/injection, ip administered intermittently on days 1, 5 and 9; type: functional; settings: route intraperitoneal
L1210 [9] = assay: Antitumor activity against mouse L1210 cells allografted in BDF1 mouse assessed as increase in life span at 0.4 mg/kg/injection, ip administered as single dose; type: functional; settings: route intraperitoneal
P388 [10] = assay: Antitumor activity against mouse P388 cells allografted in BDF1 mouse assessed as mean survival time at 0.05 mg/kg/injection, ip administered daily for 9 days (reference value: 10.5 days); type: functional; settings: route intraperitoneal
Summary of the method: (§2)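 P388 leukaemia: 10⁶ cells implanted ip on day 0 into groups of eight male BDF mice. Dosing was ip daily on days 1–9, on days 1, 5 and 9, or as a single day-1 dose, over four- to fivefold dose ranges. Median survival time (range of deaths) and percent increase in life-span were recorded, with survivors/total counted at day 60.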

P388 [11] = assay: Antitumor activity against mouse P388 cells allografted in BDF1 mouse assessed as mean survival time at 0.3 mg/kg/injection, ip administered intermittently on days 1, 5 and 9 (reference value: 10.5 days); type: functional; settings: route intraperitoneal; summary of the method: as §2
P388 [12] = assay: Antitumor activity against mouse P388 cells allografted in BDF1 mouse assessed as mean survival time at 0.4 mg/kg/injection, ip administered as single dose (reference value: 10.5 days); type: functional; settings: route intraperitoneal; summary of the method: as §2
P388 [13] = assay: Antitumor activity against mouse P388 cells allografted in BDF1 mouse assessed as increase in life span at 0.05 mg/kg/injection, ip administered daily for 9 days measured on day 60; type: functional; settings: route intraperitoneal; summary of the method: as §2
P388 [14] = assay: Antitumor activity against mouse P388 cells allografted in BDF1 mouse assessed as increase in life span at 0.3 mg/kg/injection, ip administered intermittently on days 1, 5 and 9 measured on day 60; type: functional; settings: 1440 h, route intraperitoneal; summary of the method: as §2
P388 [15] = assay: Antitumor activity against mouse P388 cells allografted in BDF1 mouse assessed as increase in life span at 0.4 mg/kg/injection, ip administered as single dose measured on day 60; type: functional; settings: 1440 h, route intraperitoneal; summary of the method: as §2
B16 [16] = assay: Antitumor activity against mouse B16 cells allografted in BDF1 mouse assessed as mean survival time at 0.025 mg/kg/injection, ip administered daily for 9 days (reference value: 28 days); type: functional; settings: route intraperitoneal
Summary of the method: (§3)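 B16 melanoma in mice, standard screening method. Schedules were daily on days 1–9, on days 1, 5 and 9, or a single day-1 injection, each over a four- to fivefold dose range. Survival time (range of individual deaths) was recorded, percent increase in life-span computed against untreated controls, and survivors tallied.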

B16 [17] = assay: Antitumor activity against mouse B16 cells allografted in BDF1 mouse assessed as mean survival time at 0.3 mg/kg/injection, ip administered intermittently on days 1, 5 and 9 (reference value: 28 days); type: functional; settings: route intraperitoneal; summary of the method: as §3
B16 [18] = assay: Antitumor activity against mouse B16 cells allografted in BDF1 mouse assessed as mean survival time at 0.4 mg/kg/injection, ip administered as single dose (reference value: 28 days); type: functional; settings: route intraperitoneal; summary of the method: as §3
B16 [19] = assay: Antitumor activity against mouse B16 cells allografted in BDF1 mouse assessed as increase in life span at 0.025 mg/kg/injection, ip administered daily for 9 days measured on day 60; type: functional; settings: route intraperitoneal; summary of the method: as §3
B16 [20] = assay: Antitumor activity against mouse B16 cells allografted in BDF1 mouse assessed as increase in life span at 0.3 mg/kg/injection, ip administered intermittently on days 1, 5 and 9 measured on day 60; type: functional; settings: 1440 h, route intraperitoneal; summary of the method: as §3
B16 [21] = assay: Antitumor activity against mouse B16 cells allografted in BDF1 mouse assessed as increase in life span at 0.4 mg/kg/injection, ip administered as single dose measured on day 60; type: functional; settings: 1440 h, route intraperitoneal; summary of the method: as §3

Cc1c2oc3c(C)ccc(C(=O)N[C@@H]4C(=O)N[C@H](C(C)C)C(=O)N5CCC[C@H]5C(=O)N(C)CC(=O)N(C)[C@@H](C(C)C)C(=O)O[C@@H]4C)c3nc-2c(C(=O)N[C@@H]2C(=O)N[C@H](C(C)C)C(=O)N3CCC[C@H]3C(=O)N(C)CC(=O)N(C)[C@@H](C(C)C)C(=O)O[C@@H]2C)c(N)c1=O [DACTINOMYCIN] (I: T[dV]P[Sar][NMeV] / II: T[dV]P[Sar][NMeV]; ester I:1-I:C, II:1-II:C; linker I:N-II:N via Actinocin(1to9))
Activity (Homo sapiens [1]): Active
Activity (Homo sapiens [2]): Active
Activity (Calf thymus DNA): Active
Activity [3]: Active
MIC (Bacillus subtilis): 0.09 µg/mL (≈ 0.0717 µM)
IC50 (Bacillus subtilis; read-out: ID50 (the source's name)): 0.05 µg/mL (≈ 0.0398 µM)
MIC (Staphylococcus aureus): 0.05 µg/mL (≈ 0.0398 µM)
MIC (Sarcina): 0.045 µg/mL (≈ 0.0358 µM)
MST (L1210 [4]): 13.6 days
MST (L1210 [5]): 14 days
MST (L1210 [6]): 12.6 days
ILS at 0.05 mg/kg (L1210 [7]): 42%
ILS at 0.3 mg/kg (L1210 [8]): 45%
ILS at 0.4 mg/kg (L1210 [9]): 31%
MST (P388 [10]): 28.5 days
MST (P388 [11]): 38 days
MST (P388 [12]): 22 days
ILS at 0.05 mg/kg (P388 [13]): 171%
ILS at 0.3 mg/kg (P388 [14]): 262%
ILS at 0.4 mg/kg (P388 [15]): 110%
MST (B16 [16]): 45 days
MST (B16 [17]): 41.5 days
MST (B16 [18]): 38.5 days
ILS at 0.025 mg/kg (B16 [19]): 61%
ILS at 0.3 mg/kg (B16 [20]): 48%
ILS at 0.4 mg/kg (B16 [21]): 38%
